The full list was thinned out, with hits kept by preference.
CD11b adhes inh: CD11b/CD18-fibrinogen binding inhibition | P05107+P11215 | K562 CD11b/CD18 adhesion to fibrinogen, ATPlite luminescence; Mn2+ added to activate the integrin | inhibition, % at 10 µM | actives 0.54% (n = 93,000);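 active = primary inhibition of 50% or more at 10 µM, then 40% or more on retest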
Target sequence (P05107 whole entry, looked up, other chains not shown): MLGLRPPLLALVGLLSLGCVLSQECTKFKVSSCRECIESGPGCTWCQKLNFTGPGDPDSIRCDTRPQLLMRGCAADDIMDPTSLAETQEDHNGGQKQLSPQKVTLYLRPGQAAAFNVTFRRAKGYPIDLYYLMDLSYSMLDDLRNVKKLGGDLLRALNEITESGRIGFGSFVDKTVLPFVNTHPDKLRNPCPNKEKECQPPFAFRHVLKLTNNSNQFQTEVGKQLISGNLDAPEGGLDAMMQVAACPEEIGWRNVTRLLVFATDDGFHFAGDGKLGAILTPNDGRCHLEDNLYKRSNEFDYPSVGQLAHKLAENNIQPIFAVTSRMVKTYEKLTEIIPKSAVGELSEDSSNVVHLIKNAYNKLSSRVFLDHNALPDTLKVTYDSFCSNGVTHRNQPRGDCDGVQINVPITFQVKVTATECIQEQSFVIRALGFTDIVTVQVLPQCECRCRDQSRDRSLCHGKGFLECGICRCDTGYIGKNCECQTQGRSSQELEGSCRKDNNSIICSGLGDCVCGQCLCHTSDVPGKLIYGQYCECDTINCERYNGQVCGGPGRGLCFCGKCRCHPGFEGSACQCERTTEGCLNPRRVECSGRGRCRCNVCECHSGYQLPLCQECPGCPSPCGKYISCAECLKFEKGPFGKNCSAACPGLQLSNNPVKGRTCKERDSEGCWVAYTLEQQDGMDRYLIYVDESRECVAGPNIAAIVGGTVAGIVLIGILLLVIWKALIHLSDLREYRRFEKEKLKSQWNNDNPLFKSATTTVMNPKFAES
Phagocyt inh: blocks phagocytosis by macrophages | actives 0.07% (n = 110,000) | J774A.1 macrophage IgG-bead phagocytosis, imaging | inhibition, % at 5 µM | AID 1029;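 active = inhibition above the mean of the plate negative controls plus 5 SD, cut at about 13% in these data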;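 also: phagocytic index as fraction of beads internalized from green versus red external bead signal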
Mac1 fbg enh: enhancers of human CD11b/CD18 binding to fibrinogen. P05107+P11215. K562 CD11b/CD18 adhesion to fibrinogen, ATPlite luminescence. activation, % at 10 µM. actives 0.07% (n = 93,000). AID 1499;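 active = 10 µM primary screen giving 50% or more activity, confirmed by 40% or more on retest at that dose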
Ecoli WT expand: E. coli BW25113 growth inhibition, expanded screen; AID 710; growth inhibition, % at 100 µM; actives 0.15% (n = 98,000); OD600 absorbance;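 active = growth inhibition above about 50% at one test dose, limit read from the data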;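 also: growth measured after 20 h incubation at 37 °C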
tolC growth inh: growth inhibitors of E. coli BW25113 tolC mutant | OD615 | growth inhibition, % at 10 µM (by protocol) | actives 2.2% (n = 65,000) | AID 573;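 active = growth inhibition at or above a cutoff equal to the mean over every tested compound plus 3 SD, cut at about 60% in these data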;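 also: growth measured after 20 h incubation at 37 °C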
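Test system: E. coli BW25113 ΔtolC::kan bacteria; incubation: 37 °C, 20 h exposure; medium: LB broth supplemented with 50 µg/mL kanamycin; read-out basis: percent growth inhibition; signal: A615 absorbance measurement; compound: 10 µM final, single dose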
Numbers stand for hits; . = inactive; / = no result shown; [ ] = dose if it differs, or a comment.

SMILES	CD11b adhes inh	Phagocyt inh	Mac1 fbg enh	Ecoli WT expand	tolC growth inh
Cc1cc(C2=NNC(=NC3CC3)SC2)c(C)n1Cc1ccco1	75.1	.	.	/	/
CCSC1=C(C#N)C(c2ccc(Cl)cc2)C2=C(CCCC2=O)N1 (centres undefined)	.	.	.	.	96
COc1ccccc1N1CCN(C(=O)COc2ccc(C)cc2Br)CC1	.	.	.	.	70
Cc1nc2c(C(=O)NCc3ccc4c(c3)OCO4)c[nH]n2c(=O)c1Cl	.	.	.	.	.
CC(=O)CC(=O)Nc1ccc(Nc2ccccc2)cc1	/	.	/	/	/
COc1ccc(C2=CC(=O)OC(C)(c3ccccc3)O2)cc1 (centres undefined)	/	.	/	/	/
COc1ccc(-c2[nH]ncc2-c2ccc3c(c2)OCCO3)c(O)c1	.	.	.	.	98
CC(C)c1ccc(OCc2ccc(C(=O)N3CCN(c4ccccn4)CC3)cc2)cc1	.	.	.	.	86
COC(=O)Cn1c(=NC(=O)C2COc3ccccc3O2)sc2cc(S(N)(=O)=O)ccc21 (centres undefined)	/	.	/	/	/
Cc1ccc(-c2nnn(CC(=O)N3CCN(c4nc5ccccc5s4)CC3)n2)cc1	.	.	.	.	.
CCC(=C(c1ccc(OC)cc1)c1ccc(OC)cc1)c1cn(CC(O)CN2CCN(C)CC2)c2ccccc12 (centres undefined)	.	.	.	.	/
CC(C)c1ccc(/C=N/NC(=O)c2c(Cl)cnn2C)cc1	/	.	/	/	/
COc1cccc(N2CC(C(=O)Nc3ccc(C(=O)OC(C)C)cc3)CC2=O)c1 (centres undefined)	.	.	.	.	62
CCc1ccc(N2C(=O)C3ON(c4ccccc4)C(c4ccco4)C3C2=O)cc1 (centres undefined)	.	.	.	.	.
CCN(CC)N=Nc1[nH]nc2nc(C)cc(C)c12	.	.	.	63	/
Cc1cc(N2CCC(C)CC2)nc(-n2nc(C)cc2C)n1	.	.	.	.	100
COC(=O)c1ccc(NC(=O)CN2CCN(c3cccc(Cl)c3)CC2)cc1	.	.	.	.	75
CCOC(=O)CSC1=C(C#N)C(c2ccccc2C)C2=C(CCCC2=O)N1 (centres undefined)	.	.	.	.	.
CCn1c(C(=O)N2CCC(Cc3ccccc3)CC2)cc2sccc21	.	.	.	.	80
CCOc1ccc(NC(=S)Nc2cc(OC)c(Cl)cc2OC)cc1	/	.	/	/	/
COc1cccc(NC(=O)c2cc(CN3C(=O)c4ccccc4C3=O)ccc2OC)c1	/	.	/	/	/
CC1=C(C(=O)OC(C)C)C(c2cncc(-c3ccc(F)cc3)c2)C(C#N)=C(N)O1 (centres undefined)	/	.	/	/	/
CC(NS(=O)(=O)c1ccccc1)C(=O)Nc1nccs1 (centres undefined)	/	/	/	.	.
Cc1ccc(-c2csc3nnc(SCC(=O)Nc4nsc(-c5ccccc5)n4)n23)cc1	.	.	.	.	.
Cc1nn(Cc2c(Cl)cccc2Cl)c(C)c1NC(=O)c1cnn2c(C(F)F)cc(-c3ccccc3)nc12	.	.	116.1	.	/
SMILES	CD11b adhes inh	Phagocyt inh	Mac1 fbg enh	Ecoli WT expand	tolC growth inh
S=C1SCN(Cc2ccccn2)CN1Cc1ccco1	.	.	.	71.0	.
COc1ccccc1N1CCN(C(=O)c2oc3cc(C)c(C)cc3c2C)CC1	.	.	.	.	72
COC(=O)c1ccc(Oc2c(Cl)cccc2[N+](=O)[O-])cc1	/	.	/	/	/
O=C(CSCCN1C(=O)c2ccccc2C1=O)Nc1ccc2ccccc2c1	.	.	.	/	/
COc1ccccc1N1CCN(C(=O)c2cc3c(s2)CCC3)CC1	.	/	70	.	/
Cc1ccc(C(=O)CSC2=C(C#N)C(c3ccco3)C3=C(CCCC3=O)N2)cc1 (centres undefined)	.	.	.	.	.
CC(=O)c1ccc(NC(=O)C(C)OC(=O)COc2ccc(C#N)cc2)cc1 (centres undefined)	.	.	.	/	/
COc1ccc(CC(=O)Nc2ccc3c(c2)CCC3)cc1OC	65	.	.	.	/
Oc1ccccc1-c1cc(-c2ccc3c(c2)OCCO3)n[nH]1	.	.	.	.	99
CN1CCN(CC(=O)N2CCn3c4c(c5cc(C6CCCCC6)ccc53)CCCC42)CC1 (centres undefined)	.	.	.	.	100
Cc1nc(-c2coc3c(CN(C)C)c(O)ccc3c2=O)cs1	.	.	.	.	/
CCn1nnc(NC(=O)COc2ccc(C3CCCCC3)cc2)n1	74.4	.	.	.	.
CCCc1nc(SCC(=O)N2CCC(Cc3ccccc3)CC2)c2c(=O)n(C)c(=O)n(C)c2n1	.	.	.	.	75.2
Fc1cccc(NC(=S)NCCN2CCOCC2)c1	/	.	/	/	/
O=C(NC(=S)Nc1ccc(Oc2ccccc2)cc1)c1ccc(Cl)cc1	78.0	.	.	.	/
Cc1cc(C2=NNC(=NC3CC3)SC2)c(C)n1-c1ccccc1	97.8	.	.	/	/
O=C(CN1CCN(Cc2ccc(Cl)cc2)C1=O)NCCCN1CCN(c2ccc(F)cc2)CC1	57	.	.	.	/
COc1ccccc1NC(C)C(=O)Nc1ccc(C(C)=O)cc1 (centres undefined)	/	.	/	/	/
COCC(C)NC(=O)C(C)Oc1ccccc1 (centres undefined)	/	.	/	/	/
Cc1ccc(C)n1-n1c(C)nc2sc3c(c2c1=O)CCCCC3	.	.	.	.	67
O=C(COC(=O)c1cccc(NS(=O)(=O)c2ccc(F)c(F)c2)c1)NC(=O)NC1CCCC1	.	/	.	/	/
Cc1ccc(S(=O)(=O)N(C(=O)c2ccncc2)c2ccc(OC(=O)c3ccncc3)c3ccccc23)cc1	/	.	/	/	/
Cc1ccc(-c2nnn(CC(=O)N(Cc3ccco3)C(C(=O)NC(C)(C)C)c3cccs3)n2)o1 (centres undefined)	/	/	/	.	74.5
COc1cc(NC(C)CCCN)c2ncccc2c1Oc1ccccc1 (centres undefined)	/	.	/	/	/
C/C(=C\C(=O)c1ccccc1)Nc1ccc2c(c1)OCO2	.	.	.	/	/
SMILES	CD11b adhes inh	Phagocyt inh	Mac1 fbg enh	Ecoli WT expand	tolC growth inh
Cc1ccc(CN(Cc2ccco2)S(=O)(=O)c2ccc(S(=O)(=O)NCC3CCCO3)cc2)cc1 (centres undefined)	/	.	/	/	/
CCOC(=O)C1=C(C)NC(=O)NC1c1cccc(O)c1 (centres undefined)	.	.	.	.	.
Cc1cccc(C(=O)N[C@H](C(=O)OCC(=O)NC2CCS(=O)(=O)C2)C(C)C)c1 (some centres undefined)	/	.	/	/	/
N#CC1=C(N)Oc2c(O)cc3ccccc3c2C1c1ccsc1 (centres undefined)	69.6	.	.	/	/
Cc1ccc(N(CC(=O)N/N=C/c2cc(C)n(-c3ccccc3C)c2C)S(C)(=O)=O)cc1	/	.	/	/	/
CCCNC(=O)c1nc2ncc(Br)cn2n1	.	.	.	.	.
CC12CN3CC(C)(CN(C1)C3c1cc(Br)ccc1O)C2=O (centres undefined)	.	.	.	.	.
O=C(/C(=N/N=C/c1ccc(O)c(O)c1)c1ccccc1)c1ccccc1	.	.	.	/	/
CCCCN(CCCNC(=O)CN1C(=O)COc2ccccc21)c1ccccc1	/	.	/	.	61
Brc1ccc(-c2nc(N/N=C/c3cccnc3)c3ccccc3n2)cc1	101	.	.	.	/
CC(C)CN1CN(Cc2ccco2)CNC1=S	.	.	.	/	/
O=C(COc1ccccc1Br)NC1CCCC1	/	.	/	/	/
CCCN(CCC)c1nc2ccccc2nc1C(C#N)C(=O)OCCOC (centres undefined)	.	.	.	.	80
O=C(NNC(=O)C1CCCO1)c1ccc(F)cc1 (centres undefined)	/	.	/	/	/
CCCCCCCCC[n+]1cccc2c3ccccc3ccc21	105.9	.	.	70.0	/
C/C(CC(=O)NCC(C)C)=N\NC(=O)COc1cc(C)c(Br)cc1Br	.	.	.	/	/

From PubChem BioAssay
